Tests used:
[1] = system: L1210; assay: In vitro inhibition of uptake [3H]-spermidine in L1210 (murine leukemia) cells.; assay type: functional, cell-based, Mus musculus
[2] = system: L1210; assay: Ability to competitively inhibit uptake of radiolabeled spermidine in L1210 cells; assay type: functional, cell-based, Mus musculus
Method in brief: (§1)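 Murine L1210 leukemia cells in RPMI-1640 with 10% FBS and 1 mM aminoguanidine. Pellets washed in cold medium containing 1 mM SPD, dissolved in NaOH, scintillation counted. Ki from Lineweaver–Burke plots; Km(SPD) 2.1 μM; mean of ≥3 experiments.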

[3] = system: L1210; assay: Growth inhibitory activity of compound on L1210 cells after 96 hours; assay type: functional, cell-based; details: Mus musculus, L1210, 96 h
Method in brief: (§2)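 Murine L1210 leukemia cells were kept in log-phase suspension in RPMI-1640 with 10% FBS, 2% HEPES-MOPS, 1 mM aminoguanidine and 1 mM L-glutamine at 37 °C under 5% CO₂. They were dosed at 0.5–1.0 × 10⁵ cells/mL with analogue in sterile water, 0.2 μm filtered. For the 96 h value, cells were reseeded at 48 h. Cells were counted electronically. IC50 is the concentration giving 50% of control growth, net of the inoculum.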

[4] = system: L1210; assay: Ability to competitively inhibit radioligand spermidine transport in L1210 cells; assay type: functional, cell-based, Mus musculus; method in brief: as §1
[5] = system: L1210; assay: Growth inhibitory activity of compound on L1210 cells after 48 hours; assay type: functional, cell-based; details: Mus musculus, L1210, 48 h; method in brief: as §2
[6] = Acute toxicity was assessed after ip administration of a single dose of 325 mg/kg to a group of 5 female CD-1 mice; assay type: organism-based; parameters: dose 325 mg/kg, route intraperitoneal; details: CD-1, mouse, in vivo
[7] = Effect of Chronic compound treatment on polyamine homeostasis in mouse liver(total[N+]) total dose of 100 mg/kg; assay type: ADME, organism-based; parameters: dose 100 mg/kg; details: in vivo
Method in brief: (§3)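 Groups of three female CD-1 mice were given 20 mg/kg/day as a single daily ip injection for 5 days (total 100 mg/kg, 215.3 μmol/kg). Mice were sacrificed 24 h after the last dose. Liver and kidney perchloric acid extracts were dansylated and run on HPLC, quantified against calibration curves. [N+] equivalents = 2[diamine] + 3[triamine] + 4[tetraamine], in nequiv/g wet weight, ±SD.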

[8] = Effect of Chronic compound treatment on polyamine homeostasis in mouse kidney (total[N+]) at total dose of 100 mg/kg; assay type: ADME, organism-based; parameters: dose 100 mg/kg; details: in vivo; method in brief: as §3
[9] = Effect of Chronic compound treatment on polyamine homeostasis in mouse liver (native[N+]) total dose of 100 mg/kg; assay type: ADME, organism-based; parameters: dose 100 mg/kg; details: in vivo; method in brief: as §3
[10] = Effect of Chronic compound treatment on polyamine homeostasis in mouse kidney (native[N+]) at total dose of 100 mg/kg; assay type: ADME, organism-based; parameters: dose 100 mg/kg; details: in vivo; method in brief: as §3
[11] = Effect of Chronic compound treatment on polyamine homeostasis in mouse liver(total[N+]) at total dose of 90 mg/kg; assay type: ADME, organism-based; parameters: dose 90 mg/kg; details: in vivo
Method in brief: (§4)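 Groups of three female CD-1 mice were dosed at 15 mg/kg/day for 6 days (total 90 mg/kg, 208.3 μmol/kg). Mice were sacrificed 1 day after the final dose. Liver and kidney perchloric acid extracts were dansylated and analysed by HPLC against calibration standards. [N+] equivalents = 2[diamine] + 3[triamine] + 4[tetraamine], in nequiv/g wet weight, ±SD.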

[12] = Effect of Chronic compound treatment on polyamine homeostasis in mouse kidney (native[N+]) at total dose of 90 mg/kg; assay type: ADME, organism-based; parameters: dose 90 mg/kg; details: in vivo; method in brief: as §4
[13] = Effect of Chronic compound treatment on polyamine homeostasis in mouse liver (native[N+]) at total dose of 90 mg/kg; assay type: ADME, organism-based; parameters: dose 90 mg/kg; details: in vivo; method in brief: as §4
[14] = system: L1210 (Mus musculus); assay: Growth inhibitory activity of compound on L1210 cells after 96 hours; details: L1210, 96 h

CCNCCCCNC1CCC(NCCCCNCC)CC1 (stereo unspecified)
Ki [1]: 3500 nM

c1cc(CNCCCCNCc2ccncc2)ccn1
Ki [1]: > 500000 nM

CCNCCCNC1CCC(NCCCNCC)CC1 (stereo unspecified)
Ki [1]: 7900 nM

C(CCNCCCCNC12CC3CC(CC(C3)C1)C2)CNCCCCNC12CC3CC(CC(C3)C1)C2
Ki [2]: 2000 nM

C(CNC1CCNCC1)CNC1CCNCC1
Ki [1]: 60500 nM

C(CCNCCC1CCNCC1)CNCCC1CCNCC1
Ki [1]: 18100 nM

c1cc(NCCCNc2ccncc2)ccn1
Ki [1]: > 500000 nM

CCNCCC(O)CNCCCCNCC(O)CCNCC (stereo unspecified)
IC50 [3]: 50 nM
Ki [4]: 1800 nM
IC50 [5]: 600 nM
LD50 [6]: 325 mg/kg
LD50 [7]: 6706 mg/kg
LD50 [8]: 5427 mg/kg
LD50 [9]: 6118 mg/kg
LD50 [10]: 3251 mg/kg

CCNCCCNCCCNCCCNCC [BIS(ETHYL)NORSPERMINE]
LD50 [6]: 325 mg/kg

CCNCCCCNCCCCNCCCCNCC [DIETHYLHOMOSPERMINE]
LD50 [11]: 7806 mg/kg
LD50 [12]: 1560 mg/kg
LD50 [6]: 325 mg/kg
LD50 [13]: 5506 mg/kg
IC50 [14]: 50 nM

— ChEMBL document CHEMBL1129073, “Metabolically programmed polyamine analogue antidiarrheals” (J Med Chem, 1996)
